A short description of data set [1]: Inhibition of amyloid beta (1-42) aggregation by thioflavin T fluorescence method. The procedure, abridged: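 Compound (2 μL of 0.1–10.0 mM) was mixed with 4 μL of 50 μM Aβ1-42 in PBS pH 7.4 containing 11% ethanol, 2 h at room temperature. Then 40 μM ThT in PBS/10% ethanol was added. Fluorescence was read with excitation 430 nm and emission 488 nm.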
Data set [2] concerns PC-12. The data set can be described thus: Neuroprotective activity against rat PC12 cells assessed as reversal of amyloid beta (1 to 42)-induced neuronal damage in at 3 uM after 48 hrs by MTT assay. The data set is classed as functional. The method, boiled down: (§1)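 Differentiated PC-12 cells (10 000/well) received compound diluted in Aβ1-42 solution (5% DMSO water stock), giving final 10 μM Aβ1-42 with 0–3 μM compound (0.01–3 μM; dose curve 0.003–3 μM), for 48 h. MTT absorbance at 570 nm was normalized to full-kill and media controls. 3 independent experiments × 3 replicates.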
For orientation: Formazan colour is commonly taken as a measure of viable cells.

Data set [3] deals with PC-12. The data set is described as follows: Neuroprotective activity against rat PC12 cells assessed as reversal of amyloid beta (1 to 42)-induced neuronal damage in at 1 uM after 48 hrs by MTT assay. The data set is classed as functional. The procedure, abridged:
as §1

Data set [4] in a line: Inhibition of amyloid beta (12-28) fibrillation assessed as increase in beta-sheet conformation at 3:1 compound to protein ratio by CD spectroscopy assay. To be noted: concentration not given here. The procedure, abridged:
(§2)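 HFIP-treated Aβ12-28 was dissolved in 50% TFE/water at 80 μM, with compound at 1:3 protein:compound. CD spectra were taken in a 0.1 cm path cuvette. Secondary-structure content (helix, β-sheet, turn) was obtained by spectral deconvolution.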

A short description of data set [5]: Inhibition of amyloid beta (1 to 42) fibrillation after 27 days by AFM assay. To be noted: in the assay text read “after 17 days” for “after 27 days”. The method, boiled down: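 For fibril formation, 200 μM Aβ1-42 in water/DMSO was kept 17 days at 37 C. These fibrils were then incubated with compound (10 mM stock) or DMSO for 27 days at 37 C. Samples were diluted 5-fold in water, dried on mica and imaged by tapping-mode AFM.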

Data set [6] deals with PC-12. The data set is described as follows: Cytotoxicity against rat PC12 cells at 1 uM by MTT assay. It counts as cell-based. The conditions noted are these: pc-12, 1 µM. The procedure, abridged: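 Differentiated PC-12 cells in DMEM with 10% heat-inactivated FBS and 2 mM L-glutamine, 37 C, 5% CO2. Plated at 10 000 cells/well and treated 24 h later with compound diluted in medium (0.1 nM to 100 μM) for 48 h. MTT read at 570 nm. Viability scaled between media and 5 μM staurosporine controls. At least 3 independent experiments × 3 replicates.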

Data set [7] in a line: Inhibition of amyloid beta (12-28) fibrillation assessed as increase in beta-turn conformational component at 3:1 compound to protein ratio by CD spectroscopy assay. The conditions noted are these: concentration not given here. The method, boiled down: as §2
Data set [8] is described as follows: Inhibition of amyloid beta (1 to 42) fibrillation after 5 days at -80 degC by PICUP assay. The method, boiled down: (§3)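 Aβ1-42 was HFIP-treated, sonicated 30 min, dried under nitrogen and redissolved in water. Photo-crosslinking used Ru(bpy)3Cl2 and APS (Aβ/Ru/APS 1/4/80) under a 150 W xenon lamp for 3 s, then quench, 95 C for 5 min and 15% tricine SDS-PAGE. Monomer/(dimer+tetramer) band pixels were compared.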

A short description of data set [9]: Inhibition of amyloid beta (1 to 42) fibrillation after 5 days at 37 degC by PICUP assay. The method, boiled down: as §3
A short description of data set [10]: Inhibition of amyloid beta (12-28) fibrillation assessed as decrease in alpha-helix component at 3:1 compound to protein ratio by CD spectroscopy assay. The conditions noted are these: concentration not given here.
Data set [11] in a line: Inhibition of gamma-secretase by fluorogenic substrate assay. The method, boiled down: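 Membrane protein (10 μg/well) was incubated with 6 μM fluorogenic substrate and compound in reaction buffer, 100 μL final, at 37 C for 5 h. Fluorescence was read at excitation 355 nm and emission 440 nm. L685,458 was the reference inhibitor. Dose-response curves were fitted by nonlinear regression.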

For data set [12], the system named is PC-12. The data set can be described thus: Neuroprotective activity against rat PC12 cells assessed as reversal of amyloid beta (1 to 42)-induced neuronal damage after 48 hrs by MTT assay. The data set is classed as functional, cell-based. The procedure, abridged: as §1

Calls of active or inactive are those of the source. The rule behind the calls is not given here.

As usually defined, the IC50 is the midpoint of a concentration-inhibition curve. In general, inhibition refers to the share of the control response that was lost under treatment.

As for `CN1CCN(CC(O)COc2c(Br)cc(C(c3cc(Br)c(OCC(O)CN4CCN(C)CC4)c(Br)c3)(C(F)(F)F)C(F)(F)F)cc2Br)CC1` (stereo not drawn), the IC50 in data set [1] (read-out: IC50) was 24 µM. For the compound `CC(C)(c1ccc(OCC(O)CN2CCCCC2)cc1)c1ccc(OCC(O)CN2CCCCC2)cc1` (stereo not drawn), the IC50 in data set [1] (read-out: IC50) was 110 µM. Regarding `Cc1cc(C(C)(C)c2ccc(OCC(O)CN3CCOCC3)c(C)c2)ccc1OCC(O)CN1CCOCC1` (stereo not drawn), the IC50 entry in data set [1] is recorded as “Not Active”.

Turning to `CN1CCN(CC(O)COc2ccc(C(C)(C)c3ccc(OCC(O)CN4CCN(C)CC4)cc3)cc2)CC1` (stereo not drawn), the IC50 result in data set [1] is on record as “Not Active”.

On to `Cc1cc(C(C)(C)c2cc(C)c(OCC(O)CN3CC(C)CC(C)C3)c(C)c2)cc(C)c1OCC(O)CN1CC(C)CC(C)C1` (stereo not drawn), for which, in data set [1] (read-out: IC50), the IC50 was found to be 8.9 µM. The same measure, in the same setting: the figure for `CCCCN(CCCC)CC(O)COc1c(Br)cc(C(C)(C)c2cc(Br)c(OCC(O)CN(CCCC)CCCC)c(Br)c2)cc1Br` (stereo not drawn) is 0.27 µM. As to `OC(COc1c(Br)cc(C2(c3cc(Br)c(OCC(O)CN4CCOCC4)c(Br)c3)CCCC2)cc1Br)CN1CCOCC1` (stereo not drawn), in data set [1], the IC50 result is “Not Active”. Regarding `Cc1cc(C2(c3cc(C)c(OCC(O)CN4CCOCC4)c(C)c3)CCCC2)cc(C)c1OCC(O)CN1CCOCC1` (stereo not drawn), in data set [1], the IC50 entry is recorded as “Not Active”. Same read-out and setting: the result for `CC(C)(c1ccc(OCC(O)CN2CCOCC2)cc1)c1ccc(OCC(O)CN2CCOCC2)cc1` (stereo not drawn) reads “Not Active”. Take `Cc1cc(C(C)(C)c2cc(C)c(OCC(O)CN3CCC4(CC3)OCCO4)c(C)c2)cc(C)c1OCC(O)CN1CCC2(CC1)OCCO2` (stereo not drawn): in data set [1] (read-out: IC50), the IC50 turned out to be 20 µM. Take `CC1CC(C)CN(CC(O)COc2c(Br)cc(C(C)(C)c3cc(Br)c(OCC(O)CN4CC(C)CC(C)C4)c(Br)c3)cc2Br)C1` (stereo not drawn): the Activity was 104.2% in the data set with PC-12 [2], 96.6% with PC-12 [3], “Non-toxic” with PC-12 [6] and “Dose-dependent effect” with PC-12 [12]. Besides, the inhibition stood at 17.4% in data set [4], 13.7% in data set [7] and 40.4% in data set [10]. The inhibition result in data set [5], in data set [8] and in [9] was “Active” each time. In addition, the IC50 was determined as 4.8 µM in data set [1] (read-out: IC50); 5.57 µM in [11]; 0.8 µM in the data set on PC-12 [12] (PC-12, 48 h). Turning to `Cc1cc(C2(c3cc(C)c(OCC(O)CN4CCN(C)CC4)c(C)c3)CCCCC2)cc(C)c1OCC(O)CN1CCN(C)CC1` (stereo not drawn), the IC50 in data set [1] (read-out: IC50) stood at 70 µM. With `Cc1cc(C(C)(C)c2cc(C)c(OCC(O)CN3CCN(C(=O)OC(C)(C)C)CC3)c(C)c2)cc(C)c1OCC(O)CN1CCN(C(=O)OC(C)(C)C)CC1` (stereo not drawn), the IC50 is 0.4 µM in data set [1] (read-out: IC50) and 1.82 µM in data set [11].

In the case of `Cc1cc(C(C)(C)c2cc(C)c(OCC(O)CN3CCCCC3)c(C)c2)cc(C)c1OCC(O)CN1CCCCC1` (stereo not drawn), in [1] (read-out: IC50), the IC50 came to 43 µM. Regarding `CC(C)(c1cc(Br)c(OCC(O)CN2CCOCC2)c(Br)c1)c1cc(Br)c(OCC(O)CN2CCOCC2)c(Br)c1` (stereo not drawn), in data set [1] (read-out: IC50), the IC50 amounted to 26 µM. Regarding `CC(C)(C)c1ccc(NCC(O)COc2c(Br)cc(C(C)(C)c3cc(Br)c(OCC(O)CNc4ccc(C(C)(C)C)cc4)c(Br)c3)cc2Br)cc1` (stereo not drawn), the half-maximal inhibitory concentration (IC50) entry in data set [1] is recorded as “Not Active”. `Cc1cc(C2(c3cc(C)c(OCC(O)CN4CCN(C)CC4)c(C)c3)CCCC2)cc(C)c1OCC(O)CN1CCN(C)CC1` (stereo not drawn): the IC50 in [1] (read-out: IC50) came out at 56 µM. For the compound `Cc1cc(C(C)(C)c2cc(C)c(OCC(O)CN3CCCC3)c(C)c2)cc(C)c1OCC(O)CN1CCCC1` (stereo not drawn), in data set [1] (read-out: IC50), the IC50 was found to be 11 µM. Regarding `Cc1cc(C2(c3cc(C)c(OCC(O)CN4CCOCC4)c(C)c3)CCCCCC2)cc(C)c1OCC(O)CN1CCOCC1` (stereo not drawn), the IC50 entry in [1] is “Not Active”. On to `Cc1cc(C(C)(C)c2cc(C)c(OCC(O)CN3CCCCCC3)c(C)c2)cc(C)c1OCC(O)CN1CCCCCC1` (stereo not drawn), for which, in data set [1] (read-out: IC50), the IC50 was 6.2 µM. In the case of `Cc1cc(C2(c3cc(C)c(OCC(O)CN4CCOCC4)c(C)c3)CCCCC2)cc(C)c1OCC(O)CN1CCOCC1` (stereo not drawn), the IC50 result in data set [1] was “Not Active”.

`CC(C)(c1cc(Br)c(OCC(O)CN2CCC3(CC2)OCCO3)c(Br)c1)c1cc(Br)c(OCC(O)CN2CCC3(CC2)OCCO3)c(Br)c1` (stereo not drawn): the IC50 in data set [1] (read-out: IC50) is 4.7 µM. On to `OC(COc1ccc(C(c2ccc(OCC(O)CN3CCOCC3)cc2)(C(F)(F)F)C(F)(F)F)cc1)CN1CCOCC1` (stereo not drawn), for which the IC50 entry in data set [1] is listed as “Not Active”.

With `Cc1cc(C(C)(C)c2cc(C)c(OCC(O)CN3CCOCC3)c(C)c2)cc(C)c1OCC(O)CN1CCOCC1` (stereo not drawn), in [1], the IC50 result is recorded as “Not Active”.

For `Cc1cc(C(C)(C)c2cc(C)c(OCC(O)CN3CCN(Cc4ccccc4)CC3)c(C)c2)cc(C)c1OCC(O)CN1CCN(Cc2ccccc2)CC1` (stereo not drawn), the half-maximal inhibitory concentration (IC50) in data set [1] (read-out: IC50) was 6.2 µM. Consider `Cc1cc(C)cc(NCC(O)COc2c(C)cc(C(C)(C)c3cc(C)c(OCC(O)CNc4cc(C)cc(C)c4)c(C)c3)cc2C)c1` (stereo not drawn), for which the IC50 result in [1] is “Not Active”.

As to `OC(COc1c(Br)cc(C(c2cc(Br)c(OCC(O)CN3CCOCC3)c(Br)c2)(C(F)(F)F)C(F)(F)F)cc1Br)CN1CCOCC1` (stereo not drawn), the IC50 result in data set [1] is reported as “Not Active”. On to `CN1CCN(CC(O)COc2c(Br)cc(C3(c4cc(Br)c(OCC(O)CN5CCN(C)CC5)c(Br)c4)CCCC3)cc2Br)CC1` (stereo not drawn), for which the IC50 in data set [1] (read-out: IC50) was 24 µM.

`Cc1cc(C2(c3cc(C)c(OCC(O)CN4CCN(C)CC4)c(C)c3)CCCCCC2)cc(C)c1OCC(O)CN1CCN(C)CC1` (stereo not drawn): the IC50 in data set [1] (read-out: IC50) is 32 µM.

For `CN1CCN(CC(O)COc2ccc(C(c3ccc(OCC(O)CN4CCN(C)CC4)cc3)(C(F)(F)F)C(F)(F)F)cc2)CC1` (stereo not drawn), the IC50 in [1] (read-out: IC50) came to 380 µM. As to `Cc1cc(C(C)(C)c2cc(C)c(OCC(O)CN3CCN(C)CC3)c(C)c2)cc(C)c1OCC(O)CN1CCN(C)CC1` (stereo not drawn), the IC50 entry in data set [1] is reported as “Not Active”.

For the compound `CN1CCN(CC(O)COc2c(Br)cc(C(C)(C)c3cc(Br)c(OCC(O)CN4CCN(C)CC4)c(Br)c3)cc2Br)CC1` (stereo not drawn), the IC50 in data set [1] (read-out: IC50) was 23 µM. Consider `Cc1cc(C(C)(C)c2cc(C)c(OCC(O)CNc3ccc(C(C)(C)C)cc3)c(C)c2)cc(C)c1OCC(O)CNc1ccc(C(C)(C)C)cc1` (stereo not drawn), for which the concentration for half-maximal inhibition (IC50) result in data set [1] was “Not Active”. Regarding `CN1CCN(CC(O)COc2ccc(C3(c4ccc(OCC(O)CN5CCN(C)CC5)c(Br)c4)CCCCC3)cc2Br)CC1` (stereo not drawn), the IC50 in data set [1] (read-out: IC50) stood at 13 µM.

In the case of `CC(c1cc(Br)c(OCC(O)CN2CCN(C)CC2)c(Br)c1)c1cc(Br)c(OCC(O)CN2CCN(C)CC2)c(Br)c1` (stereo not drawn), the IC50 in [1] (read-out: IC50) is 25 µM.

The record behind these values is ChEMBL document CHEMBL1268869, “Structural optimization and biological evaluation of substituted bisphenol A derivatives as beta-amyloid peptide aggregation inhibitors” (J Med Chem, 2010).
